Source: ChEMBL document CHEMBL1821692, “Synthesis and evaluation of diarylthiazole derivatives that inhibit activation of sterol regulatory element-binding proteins” (J Med Chem, 2011)
Converted amounts (≈) assume the structure as drawn. The source made the active and inactive calls. No cut-off for these calls is given here.

Tests used:
[1] = Aqueous solubility of the compound at pH 7 after 24 hrs by LC-MS/MS analysis; type: physicochemical; settings: buffer, pH 7, 24 h
Outline: (§1)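 DMSO stock diluted to 250 μM in aqueous buffer at pH 3 or pH 7 and held 24 h. Solution filtered through a 0.22 μm membrane; compound in the filtrate quantified by LC-MS/MS.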

Hepatocyte [2] = assay: Metabolic stability in mouse hepatocytes at 1 uM after 90 mins by LC-MS/MS analysis; type: ADME, cell-based; settings: 1.5 h
Outline: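 Each compound at 1 μM incubated at 37 °C in Leibovitz L-15 medium with mouse hepatocytes (3×10^5 cells mL⁻¹), in duplicate with shaking. […] After centrifugation the supernatant went to LC-MS/MS. Controls were compound in medium alone, and 7-ethoxycoumarin/7-hydroxycoumarin for phase I/II activity.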

Hepatocyte [3] = assay: Half life in mouse hepatocytes at 1 uM after 90 mins by LC-MS/MS analysis; type: ADME, cell-based, Liver; settings: 1.5 h
Outline: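 Compound at 1 μM incubated at 37 °C with shaking in Leibovitz L-15 medium with mouse hepatocytes (3×10^5 cells mL⁻¹), in duplicate. […] Medium-only incubations served as negative controls; 7-ethoxycoumarin and 7-hydroxycoumarin were positive controls for phase I/II activity.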

[4] = Aqueous solubility of the compound at pH 3 after 24 hrs by LC-MS/MS analysis; type: physicochemical; settings: buffer, pH 3, 24 h; outline: as §1
[5] = Apparent permeability at 10 uM after 4 hrs by PAMPA; type: ADME
Outline: (§2)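 Passive diffusion across 15% soy lecithin in n-dodecane artificial membrane on a filter plate. […] Sandwich incubated 4 h at 37 °C. Acceptor, donor and initial donor solutions quantified by LC-MS/MS; Papp and % membrane retention calculated.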

[6] = Apparent permeability assessed as membrane retention at 10 uM after 4 hrs by PAMPA; type: ADME; outline: as §2
[7] = target: T1, Sterol regulatory element-binding protein 2 (Homo sapiens) (UniProt Q12772); settings: CHO-K1; 1 to 20 uM
T1 sequence (whole entry): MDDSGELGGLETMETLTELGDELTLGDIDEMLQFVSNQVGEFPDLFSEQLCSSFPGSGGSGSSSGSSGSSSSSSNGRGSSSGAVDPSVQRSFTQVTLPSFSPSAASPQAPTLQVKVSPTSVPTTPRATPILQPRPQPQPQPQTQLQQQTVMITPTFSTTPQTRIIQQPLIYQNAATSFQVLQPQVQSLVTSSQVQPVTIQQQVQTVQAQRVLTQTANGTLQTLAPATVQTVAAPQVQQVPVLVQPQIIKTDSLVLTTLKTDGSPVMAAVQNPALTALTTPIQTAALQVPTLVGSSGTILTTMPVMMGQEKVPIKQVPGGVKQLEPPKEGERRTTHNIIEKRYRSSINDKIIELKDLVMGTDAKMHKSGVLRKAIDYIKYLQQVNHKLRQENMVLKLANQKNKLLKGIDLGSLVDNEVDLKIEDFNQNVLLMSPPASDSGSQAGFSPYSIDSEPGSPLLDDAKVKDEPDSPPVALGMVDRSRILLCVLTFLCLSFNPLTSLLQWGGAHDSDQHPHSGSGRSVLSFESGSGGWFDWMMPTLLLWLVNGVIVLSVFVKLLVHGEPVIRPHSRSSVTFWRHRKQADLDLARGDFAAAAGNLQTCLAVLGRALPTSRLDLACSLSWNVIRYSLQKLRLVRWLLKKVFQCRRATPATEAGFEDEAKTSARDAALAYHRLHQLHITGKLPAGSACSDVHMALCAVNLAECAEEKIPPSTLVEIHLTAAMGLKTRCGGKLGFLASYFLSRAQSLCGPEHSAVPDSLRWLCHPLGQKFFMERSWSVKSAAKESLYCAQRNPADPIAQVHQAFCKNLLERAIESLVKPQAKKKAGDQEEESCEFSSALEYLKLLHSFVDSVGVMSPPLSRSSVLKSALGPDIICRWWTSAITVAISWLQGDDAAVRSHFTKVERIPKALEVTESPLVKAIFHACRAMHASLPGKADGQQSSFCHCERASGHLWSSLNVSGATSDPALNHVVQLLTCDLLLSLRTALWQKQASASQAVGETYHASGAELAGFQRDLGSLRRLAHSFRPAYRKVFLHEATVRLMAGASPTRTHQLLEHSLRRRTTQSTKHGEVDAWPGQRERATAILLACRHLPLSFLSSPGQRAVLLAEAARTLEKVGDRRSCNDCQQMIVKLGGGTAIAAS

With `CCCc1cc(-c2nc(-c3ccc(C)cc3)cs2)ccn1` [FATOSTATIN] the solubility [1] was 2 µM (≈ 0.589 µg/mL), the Stability (Hepatocyte [2]) was “Stable” and the t1/2 (Hepatocyte [3]) was 10.1 min. For the same molecule, the solubility [4] was 80 µM (≈ 23.6 µg/mL), the Papp [5] was 0.7555 ×10⁻⁶ cm/s and the Activity [6] was 94%.
In the case of `CCCc1cc(-c2nc(-c3ccc(NC(C)C)cc3)cs2)ccn1`, the solubility [1] is reported as 3 µM (≈ 1.01 µg/mL), the Stability (Hepatocyte [2]) is reported as “Stable” and the t1/2 (Hepatocyte [3]) is reported as 22.4 min. The solubility [4] was over 225 µM, the Papp [5] was 1.059 ×10⁻⁶ cm/s and the Activity [6] was 93.95%.
For `CCCc1cc(-c2nc(-c3ccc(NS(C)(=O)=O)cc3)cs2)ccn1`, the solubility [1] was 33 µM (≈ 12.3 µg/mL), the Stability (Hepatocyte [2]) was “Stable” and the inhibition [7] was “inactive”. The t1/2 (Hepatocyte [3]) was 44.4 min, the solubility [4] was over 225 µM and the Papp [5] was 14.98 ×10⁻⁶ cm/s. The Activity [6] was 97.35%.
For `CC(=O)CC(c1ccccc1)c1c(O)c2ccccc2oc1=O` (stereo not given) [WARFARIN], the Activity [6] was 0%.
